From ChEMBL document CHEMBL1125209, “Boc-CCK-4 derivatives containing side-chain ureas as potent and selective CCK-a receptor agonists” (J Med Chem, 1991)
*1 amine or outer side, *2 acyl side, *3 side chain or, on linkers, in order; H or OH if unused. Where a SMILES comes first, the peptide text is derived from it. Side-chain parts run from the residue outwards. [ ]: non-standard residue; d: D form. The star is where a group is joined. NH(2-CF3-phenyl) = FC(F)(F)c1ccccc1N*; NH(1-naphthyl) = c1ccc2c(N*)cccc2c1; NHPh(4-CF3) = FC(F)(F)c1ccc(N*)cc1; hCit = NC(=O)NCCCC[C@H](N)C(=O)O; NH(2-Me-phenyl) = Cc1ccccc1N*; X3 = O=[N+]([O-])c1ccccc1N*; 3Abz = Nc1cccc(C(=O)O)c1; Orn = NCCC[C@H](N)C(=O)O; βNA = c1ccc2cc(N*)ccc2c1; X4 = CC(=O)c1cccc(N*)c1; X8 = Clc1ccc(N*)c(Cl)c1; 2Abz = Nc1ccccc1C(=O)O; Boc = CC(C)(C)OC(=O)*; NHcHex = C1CCC(N*)CC1; X1 = Clc1cccc(Cl)c1N*; X7 = Clc1cccc(N*)c1Cl; CO = O=C([*:1])[*:2]; X2 = CC(C)c1ccccc1N*; NHPh = c1ccc(N*)cc1; NHtBu = CC(C)(C)N*

Legend:
[1] = molecular target: T1, Cholecystokinin receptor type A (Cavia porcellus, UniProt Q63931); experiment: Binding affinity towards cholecystokinin type A receptor in guinea pig pancreas by using [125I]BH-CCK-8 as radioligand; assay type: tissue-based
T1 sequence (Q63931 whole entry): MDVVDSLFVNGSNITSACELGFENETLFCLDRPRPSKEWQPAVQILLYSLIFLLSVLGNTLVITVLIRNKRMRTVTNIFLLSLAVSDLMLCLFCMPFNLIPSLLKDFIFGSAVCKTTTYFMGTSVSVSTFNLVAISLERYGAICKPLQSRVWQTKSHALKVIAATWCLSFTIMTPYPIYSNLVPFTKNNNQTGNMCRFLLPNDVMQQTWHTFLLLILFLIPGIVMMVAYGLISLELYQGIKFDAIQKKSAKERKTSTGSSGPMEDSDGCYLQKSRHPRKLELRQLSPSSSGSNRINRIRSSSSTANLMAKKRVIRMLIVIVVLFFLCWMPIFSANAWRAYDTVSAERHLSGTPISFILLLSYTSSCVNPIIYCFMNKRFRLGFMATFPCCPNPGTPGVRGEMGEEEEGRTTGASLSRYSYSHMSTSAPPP
Summary of the method: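 Radioligand displacement of [125I]Bolton-Hunter CCK-8, guinea pig pancreas (CCK-A) or cortex (CCK-B) membranes. […] Each determination was run in duplicate with <5% sample variability. Means ±SE are given where there were three or more determinations.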

[2] = molecular target: T1, Cholecystokinin receptor type A; experiment: Binding affinity for Cholecystokinin type A receptor in guinea pig pancreas by using [125I]BH-CCK-8 as radioligand
Cavia porcellus [3] = species: Cavia porcellus; experiment: Percentage response in phosphoinositide hydrolysis relative to maximal response elicited by CCK-8 in guinea pig pancreatic acini; assay type: functional
Summary of the method: (§1)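 Guinea pig pancreatic acini, phosphoinositide hydrolysis. […] Efficacy is expressed as % of the maximal response elicited by CCK-8. Each determination was run in duplicate with <5% sample variability. Means ±SE are given for three or more determinations.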

Cavia porcellus [4] = species: Cavia porcellus; experiment: The compound was tested for effective concentration for amylase release in guinea pig pancreatic Acini; assay type: functional
Summary of the method: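 Amylase release from guinea pig pancreatic acini. […] Each determination was run in duplicate with <5% sample variability. Means ±SE are given where there were three or more determinations.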

[5] = Selectivity ratio of IC50 measured in guinea pig cortex to that of IC50 for guinea pig pancreas; settings: Cavia porcellus
Cavia porcellus [6] = species: Cavia porcellus; experiment: Effective concentration for hydrolysis of phosphoinositide in guinea pig pancreatic Acini; assay type: functional; summary of the method: as §1
[7] = molecular target: Gastrin/cholecystokinin type B receptor (Cavia porcellus); experiment: Binding affinity towards cholecystokinin type B receptor in guinea pig cortex by using [125I]BH-CCK-8 as radioligand

Cc1ccccc1/N=C(/S)NCCCC[C@H](NC(=O)[C@H](Cc1c[nH]c2ccccc12)NC(=O)OC(C)(C)C)C(=O)N[C@@H](CC(=O)O)C(=O)N[C@@H](Cc1ccccc1)C(N)=O
IC50 [1]: 220 nM

CC(C)(C)OC(=O)N[C@@H](Cc1c[nH]c2ccccc12)C(=O)N[C@@H](CCCC/N=C(\S)Nc1ccccc1Cl)C(=O)N[C@@H](CC(=O)O)C(=O)N[C@@H](Cc1ccccc1)C(N)=O
IC50 [2]: 100 nM
Max response (Cavia porcellus [3]): 83%
EC50 (Cavia porcellus [4]): 20 nM
Selectivity [5]: 29

COC(=O)c1ccccc1NC(=O)NCCCC[C@H](NC(=O)[C@H](Cc1c[nH]c2ccccc12)NC(=O)OC(C)(C)C)C(=O)N[C@@H](CC(=O)O)C(=O)N[C@@H](Cc1ccccc1)C(N)=O (Boc-WK([CO-2Abz-OMe])DF-NH2)
IC50 [2]: 34 nM
Selectivity [5]: 91

COC(=O)c1cccc(NC(=O)NCCCC[C@H](NC(=O)[C@H](Cc2c[nH]c3ccccc23)NC(=O)OC(C)(C)C)C(=O)N[C@@H](CC(=O)O)C(=O)N[C@@H](Cc2ccccc2)C(N)=O)c1 (Boc-WK([CO-3Abz-OMe])DF-NH2)
IC50 [1]: 26 nM
Max response (Cavia porcellus [3]): 88%
EC50 (Cavia porcellus [4]): 2.7 nM
Selectivity [5]: 54

CC(C)(C)OC(=O)N[C@@H](Cc1c[nH]c2ccccc12)C(=O)N[C@@H](CCCCNC(=O)Nc1cccc2ccccc12)C(=O)N[C@@H](CC(=O)O)C(=O)N[C@@H](Cc1ccccc1)C(N)=O (Boc-WK([CO-NH(1-naphthyl)])DF-NH2)
IC50 [2]: 16 nM
Max response (Cavia porcellus [3]): 103%
EC50 (Cavia porcellus [4]): 1.6 nM
EC50 (Cavia porcellus [6]): 14 nM
Selectivity [5]: 690

CC(C)(C)OC(=O)N[C@@H](Cc1c[nH]c2ccccc12)C(=O)N[C@@H](CCCCNC(=O)Nc1ccccc1C(F)(F)F)C(=O)N[C@@H](CC(=O)O)C(=O)N[C@@H](Cc1ccccc1)C(N)=O (Boc-WK([CO-NH(2-CF3-phenyl)])DF-NH2)
IC50 [2]: 8 nM
Max response (Cavia porcellus [3]): 100%
EC50 (Cavia porcellus [4]): 0.77 nM
EC50 (Cavia porcellus [6]): 6.2 nM

CC(C)(C)OC(=O)N[C@@H](Cc1c[nH]c2ccccc12)C(=O)N[C@@H](CCCCNC(=O)Nc1ccc(C(F)(F)F)cc1)C(=O)N[C@@H](CC(=O)O)C(=O)N[C@@H](Cc1ccccc1)C(N)=O (Boc-WK([CO-NHPh(4-CF3)])DF-NH2)
IC50 [2]: 170 nM
Selectivity [5]: 5

CC(C)(C)OC(=O)N[C@@H](Cc1c[nH]c2ccccc12)C(=O)N[C@@H](CCCCNC(=O)Nc1ccccc1)C(=O)N[C@@H](CC(=O)O)C(=O)N[C@@H](Cc1ccccc1)C(N)=O (Boc-WK([CO-NHPh])DF-NH2)
Max response (Cavia porcellus [3]): 96%
EC50 (Cavia porcellus [6]): 53 nM
Selectivity [5]: 42
IC50 [7]: 1100 nM

CC(C)(C)OC(=O)N[C@@H](Cc1c[nH]c2ccccc12)C(=O)N[C@@H](CCCCNC(=O)NC1CCCCC1)C(=O)N[C@@H](CC(=O)O)C(=O)N[C@@H](Cc1ccccc1)C(N)=O (Boc-WK([CO-NHcHex])DF-NH2)
Max response (Cavia porcellus [3]): 97%
EC50 (Cavia porcellus [4]): 4.2 nM
EC50 (Cavia porcellus [6]): 55 nM

CC(C)(C)NC(=O)NCCCC[C@H](NC(=O)[C@H](Cc1c[nH]c2ccccc12)NC(=O)OC(C)(C)C)C(=O)N[C@@H](CC(=O)O)C(=O)N[C@@H](Cc1ccccc1)C(N)=O (Boc-WK([CO-NHtBu])DF-NH2)
IC50 [2]: 170 nM
Max response (Cavia porcellus [3]): 73%
EC50 (Cavia porcellus [4]): 42 nM
EC50 (Cavia porcellus [6]): 330 nM
Selectivity [5]: 33

CC(C)(C)OC(=O)N[C@@H](Cc1c[nH]c2ccccc12)C(=O)N[C@@H](CCCCNC(=O)Nc1c(Cl)cccc1Cl)C(=O)N[C@@H](CC(=O)O)C(=O)N[C@@H](Cc1ccccc1)C(N)=O (Boc-WK([CO-X1])DF-NH2)
IC50 [2]: 160 nM
Max response (Cavia porcellus [3]): 66%
EC50 (Cavia porcellus [4]): 44 nM
EC50 (Cavia porcellus [6]): 310 nM
Selectivity [5]: 44

CC(C)c1ccccc1NC(=O)NCCCC[C@H](NC(=O)[C@H](Cc1c[nH]c2ccccc12)NC(=O)OC(C)(C)C)C(=O)N[C@@H](CC(=O)O)C(=O)N[C@@H](Cc1ccccc1)C(N)=O (Boc-WK([CO-X2])DF-NH2)
IC50 [2]: 23 nM
Max response (Cavia porcellus [3]): 85%
EC50 (Cavia porcellus [4]): 4.4 nM
Selectivity [5]: 250

CC(C)(C)OC(=O)N[C@@H](Cc1c[nH]c2ccccc12)C(=O)N[C@@H](CCCCNC(=O)Nc1ccccc1[N+](=O)[O-])C(=O)N[C@@H](CC(=O)O)C(=O)N[C@@H](Cc1ccccc1)C(N)=O (Boc-WK([CO-X3])DF-NH2)
IC50 [2]: 22 nM
Max response (Cavia porcellus [3]): 100%
EC50 (Cavia porcellus [4]): 1.9 nM
EC50 (Cavia porcellus [6]): 21 nM

CC(=O)c1cccc(NC(=O)NCCCC[C@H](NC(=O)[C@H](Cc2c[nH]c3ccccc23)NC(=O)OC(C)(C)C)C(=O)N[C@@H](CC(=O)O)C(=O)N[C@@H](Cc2ccccc2)C(N)=O)c1 (Boc-WK([CO-X4])DF-NH2)
IC50 [1]: 19 nM
Max response (Cavia porcellus [3]): 95%
EC50 (Cavia porcellus [4]): 5.2 nM

CC(C)(C)OC(=O)N[C@@H](Cc1c[nH]c2ccccc12)C(=O)N[C@@H](CCCCNC(=O)Nc1cccc(Cl)c1Cl)C(=O)N[C@@H](CC(=O)O)C(=O)N[C@@H](Cc1ccccc1)C(N)=O (Boc-WK([CO-X7])DF-NH2)
IC50 [1]: 4.5 nM
Selectivity [5]: 670

CC(C)(C)OC(=O)N[C@@H](Cc1c[nH]c2ccccc12)C(=O)N[C@@H](CCCCNC(=O)Nc1ccc(Cl)cc1Cl)C(=O)N[C@@H](CC(=O)O)C(=O)N[C@@H](Cc1ccccc1)C(N)=O (Boc-WK([CO-X8])DF-NH2)
IC50 [1]: 8.5 nM

CC(C)(C)OC(=O)N[C@@H](Cc1c[nH]c2ccccc12)C(=O)N[C@@H](CCCCNC(=O)Nc1ccc2ccccc2c1)C(=O)N[C@@H](CC(=O)O)C(=O)N[C@@H](Cc1ccccc1)C(N)=O (Boc-WK([CO-βNA])DF-NH2)
Max response (Cavia porcellus [3]): 79%
EC50 (Cavia porcellus [4]): 7 nM
EC50 (Cavia porcellus [6]): 140 nM
Selectivity [5]: 200

Cc1ccccc1NC(=O)NCCC[C@H](NC(=O)[C@H](Cc1c[nH]c2ccccc12)NC(=O)OC(C)(C)C)C(=O)N[C@@H](CC(=O)O)C(=O)N[C@@H](Cc1ccccc1)C(N)=O (Boc-W[Orn]([CO-NH(2-Me-phenyl)])DF-NH2)
IC50 [2]: 650 nM
Max response (Cavia porcellus [3]): 36%
EC50 (Cavia porcellus [4]): 420 nM
Selectivity [5]: 23

CC(C)(C)OC(=O)N[C@@H](Cc1c[nH]c2ccccc12)C(=O)N[C@@H](CCCCNC(N)=O)C(=O)N[C@@H](CC(=O)O)C(=O)N[C@@H](Cc1ccccc1)C(N)=O (Boc-W[hCit]DF-NH2)
IC50 [2]: 12000 nM
Selectivity [5]: 0.083
